Test results published in ChEMBL document CHEMBL4689842, “EUbOPEN Chemogenomics Library wave 1” (2021).

Test system: HEK-293T
Assay: Multiplex assay against HEK293T;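 on Population Tubulin-Different-Phenotype (%): share of the cells with healthy nuclei that show this phenotype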
Type: toxicity, cell-based
Conditions: human
In short: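 Compound was added to live cells that had been stained at seeding with Hoechst33342, BioTracker Green Microtubule Cytoskeleton Dye, MitoTracker Red and Annexin V Alexa Fluor 680, and imaging followed on a CQ1 microscope at 37°C and 5% CO2. CellPathfinder machine-learning gating divided cells into Hoechst high-intensity objects or normal cells, normal cells into healthy, pyknosed or fragmented nuclei, and pyknosed cells into mitotic or apoptotic. Tubulin, mitochondrial-mass and membrane-permeability phenotypes are per cents of healthy-nucleus cells.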

[1] = 12 h, 1 µM, compound concentration 1 uM, replicate 1
[2] = 12 h, 1 µM, compound concentration 1 uM, replicate 2
[3] = 12 h, 10 µM, compound concentration 10 uM, replicate 1
[4] = 12 h, 10 µM, compound concentration 10 uM, replicate 2
[5] = 24 h, 1 µM, compound concentration 1 uM, replicate 1
[6] = 24 h, 1 µM, compound concentration 1 uM, replicate 2
[7] = 24 h, 10 µM, compound concentration 10 uM, replicate 1
[8] = 24 h, 10 µM, compound concentration 10 uM, replicate 2
[9] = 48 h, 1 µM, compound concentration 1 uM, replicate 1
[10] = 48 h, 1 µM, compound concentration 1 uM, replicate 2
[11] = 48 h, 10 µM, compound concentration 10 uM, replicate 1
[12] = 48 h, 10 µM, compound concentration 10 uM, replicate 2

For `CC(=O)c1cc(-c2cc(C(=O)NC3CC3)ccc2C)c2ncccn12`, the “Population Apoptotic (%)” value [1] was 51%, the “Population Fragmented Nuclei (%)” value [1] was 11% and the “Population Healthy Nuclei (%)” value [1] was 27%. For the same molecule, the “Population Hoechst High Intensity Objects (%)” value [1] was 12%, the “Population Membrane Permeable-Phenotype (%)” value [1] was 3% and the “Population Mitochondria Different-Phenotype (%)” value [1] was 59%. The “Population Mitotic Cells (%)” value [1] was 48%, the “Population Normal (%)” value [1] was 87% and the “Population Pyknosed Nuclei (%)” value [1] was 61%. For the same molecule, the “Population Tubulin-Different-Phenotype (%)” value [1] was 36%, the “Total Cell Count” value [1] was 275 and the “Population Apoptotic (%)” value [2] was 16%. The “Population Fragmented Nuclei (%)” value [2] was 1%, the “Population Healthy Nuclei (%)” value [2] was 48% and the “Population Hoechst High Intensity Objects (%)” value [2] was 3%. The “Population Membrane Permeable-Phenotype (%)” value [2] was 5%, the “Population Mitochondria Different-Phenotype (%)” value [2] was 17% and the “Population Mitotic Cells (%)” value [2] was 83%. The “Population Normal (%)” value [2] was 96%, the “Population Pyknosed Nuclei (%)” value [2] was 49% and the “Population Tubulin-Different-Phenotype (%)” value [2] was 21%. The “Total Cell Count” value [2] was 271, the “Population Apoptotic (%)” value [3] was 50% and the “Population Fragmented Nuclei (%)” value [3] was 12%. For the same molecule, the “Population Healthy Nuclei (%)” value [3] was 29%, the “Population Hoechst High Intensity Objects (%)” value [3] was 15% and the “Population Membrane Permeable-Phenotype (%)” value [3] was 4%. For the same molecule, the “Population Mitochondria Different-Phenotype (%)” value [3] was 81%, the “Population Mitotic Cells (%)” value [3] was 49% and the “Population Normal (%)” value [3] was 84%. For the same molecule, the “Population Pyknosed Nuclei (%)” value [3] was 58%, the “Population Tubulin-Different-Phenotype (%)” value [3] was 39% and the “Total Cell Count” value [3] was 265. For the same molecule, the “Population Apoptotic (%)” value [4] was 22%, the “Population Fragmented Nuclei (%)” value [4] was 6% and the “Population Healthy Nuclei (%)” value [4] was 31%. The “Population Hoechst High Intensity Objects (%)” value [4] was 4%, the “Population Membrane Permeable-Phenotype (%)” value [4] was 5% and the “Population Mitochondria Different-Phenotype (%)” value [4] was 38%. For the same molecule, the “Population Mitotic Cells (%)” value [4] was 77%, the “Population Normal (%)” value [4] was 95% and the “Population Pyknosed Nuclei (%)” value [4] was 62%. For the same molecule, the “Population Tubulin-Different-Phenotype (%)” value [4] was 21%, the “Total Cell Count” value [4] was 199 and the “Population Apoptotic (%)” value [5] was 51%. The “Population Fragmented Nuclei (%)” value [5] was 15%, the “Population Healthy Nuclei (%)” value [5] was 31% and the “Population Hoechst High Intensity Objects (%)” value [5] was 13%. The “Population Membrane Permeable-Phenotype (%)” value [5] was 2%, the “Population Mitochondria Different-Phenotype (%)” value [5] was 42% and the “Population Mitotic Cells (%)” value [5] was 48%. For the same molecule, the “Population Normal (%)” value [5] was 86%, the “Population Pyknosed Nuclei (%)” value [5] was 52% and the “Population Tubulin-Different-Phenotype (%)” value [5] was 26%. The “Total Cell Count” value [5] was 305, the “Population Apoptotic (%)” value [6] was 10% and the “Population Fragmented Nuclei (%)” value [6] was 5%. For the same molecule, the “Population Healthy Nuclei (%)” value [6] was 65%, the “Population Hoechst High Intensity Objects (%)” value [6] was 2% and the “Population Membrane Permeable-Phenotype (%)” value [6] was 1%. The “Population Mitochondria Different-Phenotype (%)” value [6] was 16%, the “Population Mitotic Cells (%)” value [6] was 89% and the “Population Normal (%)” value [6] was 97%. For the same molecule, the “Population Pyknosed Nuclei (%)” value [6] was 29%, the “Population Tubulin-Different-Phenotype (%)” value [6] was 25% and the “Total Cell Count” value [6] was 349. The “Population Apoptotic (%)” value [7] was 46%, the “Population Fragmented Nuclei (%)” value [7] was 18% and the “Population Healthy Nuclei (%)” value [7] was 31%. For the same molecule, the “Population Hoechst High Intensity Objects (%)” value [7] was 17%, the “Population Membrane Permeable-Phenotype (%)” value [7] was 0% and the “Population Mitochondria Different-Phenotype (%)” value [7] was 76%. The “Population Mitotic Cells (%)” value [7] was 53%, the “Population Normal (%)” value [7] was 82% and the “Population Pyknosed Nuclei (%)” value [7] was 49%. The “Population Tubulin-Different-Phenotype (%)” value [7] was 38%, the “Total Cell Count” value [7] was 280 and the “Population Apoptotic (%)” value [8] was 28%. The “Population Fragmented Nuclei (%)” value [8] was 7%, the “Population Healthy Nuclei (%)” value [8] was 51% and the “Population Hoechst High Intensity Objects (%)” value [8] was 3%. For the same molecule, the “Population Membrane Permeable-Phenotype (%)” value [8] was 4%, the “Population Mitochondria Different-Phenotype (%)” value [8] was 33% and the “Population Mitotic Cells (%)” value [8] was 71%. For the same molecule, the “Population Normal (%)” value [8] was 96%, the “Population Pyknosed Nuclei (%)” value [8] was 41% and the “Population Tubulin-Different-Phenotype (%)” value [8] was 30%. For the same molecule, the “Total Cell Count” value [8] was 233, the “Population Apoptotic (%)” value [9] was 44% and the “Population Fragmented Nuclei (%)” value [9] was 15%. For the same molecule, the “Population Healthy Nuclei (%)” value [9] was 43%, the “Population Hoechst High Intensity Objects (%)” value [9] was 14% and the “Population Membrane Permeable-Phenotype (%)” value [9] was 10%. The “Population Mitochondria Different-Phenotype (%)” value [9] was 22%, the “Population Mitotic Cells (%)” value [9] was 55% and the “Population Normal (%)” value [9] was 85%. For the same molecule, the “Population Pyknosed Nuclei (%)” value [9] was 41%, the “Population Tubulin-Different-Phenotype (%)” value [9] was 28% and the “Total Cell Count” value [9] was 343. The “Population Apoptotic (%)” value [10] was 8%, the “Population Fragmented Nuclei (%)” value [10] was 6% and the “Population Healthy Nuclei (%)” value [10] was 78%. For the same molecule, the “Population Hoechst High Intensity Objects (%)” value [10] was 4%, the “Population Membrane Permeable-Phenotype (%)” value [10] was 4% and the “Population Mitochondria Different-Phenotype (%)” value [10] was 6%. For the same molecule, the “Population Mitotic Cells (%)” value [10] was 91%, the “Population Normal (%)” value [10] was 95% and the “Population Pyknosed Nuclei (%)” value [10] was 14%. For the same molecule, the “Population Tubulin-Different-Phenotype (%)” value [10] was 21%, the “Total Cell Count” value [10] was 595 and the “Population Apoptotic (%)” value [11] was 57%. For the same molecule, the “Population Fragmented Nuclei (%)” value [11] was 24%, the “Population Healthy Nuclei (%)” value [11] was 24% and the “Population Hoechst High Intensity Objects (%)” value [11] was 17%. The “Population Membrane Permeable-Phenotype (%)” value [11] was 1%, the “Population Mitochondria Different-Phenotype (%)” value [11] was 63% and the “Population Mitotic Cells (%)” value [11] was 42%. For the same molecule, the “Population Normal (%)” value [11] was 82%, the “Population Pyknosed Nuclei (%)” value [11] was 51% and the “Population Tubulin-Different-Phenotype (%)” value [11] was 36%. The “Total Cell Count” value [11] was 280, the “Population Apoptotic (%)” value [12] was 17% and the “Population Fragmented Nuclei (%)” value [12] was 6%. The “Population Healthy Nuclei (%)” value [12] was 58%, the “Population Hoechst High Intensity Objects (%)” value [12] was 3% and the “Population Membrane Permeable-Phenotype (%)” value [12] was 5%. For the same molecule, the “Population Mitochondria Different-Phenotype (%)” value [12] was 29%, the “Population Mitotic Cells (%)” value [12] was 82% and the “Population Normal (%)” value [12] was 96%. For the same molecule, the “Population Pyknosed Nuclei (%)” value [12] was 35% and the “Total Cell Count” value [12] was 284.
